PolyA inhibitor: blocks polyadenylation in yeast reporter cells. S. cerevisiae SKY197-pL101 polyadenylation reporter, beta-gal luminescence; efflux-impaired pdr1/pdr3 knockout yeast; score 100 = 6 SD above DMSO. activity score, % at 12 µM. hit rate 0.02% among 300,000;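 active means lowest replicate activity score at least 50, where 100 means six control SD above control mean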;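 further: yeast exposed to compound for 9 h at 30 °C; higher score means more reporter readthrough which indicates perturbed polyadenylation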
Beta cell apopt: beta cell apoptosis inhibition | INS-1E cytokine-induced death, ATP luminescence, 48 h; percent of positive-control rescue, neutral wells zero | protection from apoptosis, % (test concentration not listed) | hit rate 0.8% among 300,000;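 active means Every replicate reaches about 75%, or at least half do and their mean reaches it too, limit read from the data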;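 further: 0% = cytokine-treated negative control wells and 100% = positive control rescue; higher means more ATP so stronger rescue from cytokine killing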
Calb FLC: affects C. albicans growth with fluconazole; hit rate 0.57% among 300,000; growth inhibition, % (concentration not given with the values); AID 1979; C. albicans CaCi-2 (fluconazole-resistant clinical isolate) + fluconazole, Alamar Blue growth, 48 h;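 active means growth inhibition above about 58% in most replicates, limit read from the data, passing the limit was not always enough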;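 further: all wells also contain fluconazole at 8 µg/ml as a sub-toxic cotreatment; 0% = median of DMSO wells and 100% = median of geldanamycin control wells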
CSC inhib: blocks cancer stem cells | cancer stem cell-like cells viability, luminescence | inhibition, % at 7.5 µM | hit rate 1.1% among 300,000; in the data active means inhibition above about 75%; tested in HMLE shEcad cells
HIF act: HIF pathway transcriptional activation; U2OS HRE-luciferase reporter, luminescence; normalized: DMSO 0%, desferrioxamine 100%; activation, % at 7.5 µM (by protocol); hit rate 0.32% among 300,000; AID 1910;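 active means mean activation of at least 10% of the iron chelator positive control signal, with at least half of replicates also reaching 10%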
T cruzi repl: T. cruzi replication inhibition. T. cruzi beta-gal in NIH3T3, luminescence, 90 h. inhibition, % (no concentration beside the values). hit rate 1.4% among 300,000;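 active means mean inhibition across valid replicates above about 55%, limit read from the data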;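 further: signal also drops with host cell toxicity which is not excluded here; 0% = plate median of DMSO wells and 100% = zero luminescence signal; higher percent means less beta-gal luminescence so fewer parasites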
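System: NIH/3T3 fibroblasts plus reporter T. cruzi. Medium: DMEM plus 2% FBS. Probe or stimulus: 5000 reporter trypomastigotes per well. Compound: single 50 nL compound addition per well in DMSO. Incubation: co-culture of at least 90 h after 3 h attachment. Detection: GalScreen β-gal luminescence, detergent lysis, 60 min. Evaluation: parasite load inhibition, %.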
* hit, by the source's call; ? = inconclusive; / = no result shown. In the library only some 3.1% were active in any assay of this set; here they are far more common.

SMILES	PolyA inhibitor	Beta cell apopt	Calb FLC	CSC inhib	HIF act	T cruzi repl
O=C(CC1NCCc2ccccc21)Nc1ccc(Oc2ccccc2)cc1 (stereo not drawn)	2.8	/	11.0	95.0*	0.1	41.9
CCCCn1nc(C(=O)Nc2nc3c(s2)CCCC3)c2ccccc2c1=O	-6.3	6.3	3.4	41.2	-0.1	56.1*
CCOC(=O)c1nn(-c2ccc(F)cc2)c(-c2ccccc2)c1C(=O)c1ccccc1	3.2	23.7	22.6	78.3*	-0.4	38.7
c1ccc(CN2CCN(c3nc(-c4ccccc4)nc(-n4ccnc4)n3)CC2)cc1	-20.1	39.3	7.2	41.8	-0.3	59.6*
Cc1cc(Nc2cc(Cl)cc(Cl)c2)nc(N)n1	2.2	22.4	33.6	1.4	-0.6	14.2
CNC(=O)NC(=O)C(C)OC(=O)c1oc2ccccc2c1CSc1ccc(Cl)cc1 (stereo not drawn)	-5.0	-5.2	1.3	104.0*	-0.5	14.8
CSc1ccccc1NC(=S)N/N=C/c1cccn1Cc1ccc(F)cc1	4.8	14.3	29.0	5.5	1.2	36.7
COc1ccc(/C=C/c2nc3cc(-c4ccccc4)ccc3o2)cc1O	-13.5	3.5	10.3	102.1*	0.5	-7.3
CCOC(=O)CC(=O)CSc1nc2c(c(-c3cccs3)c1C#N)CCC2	-7.0	-7.5	1.7	-9.0	-0.4	-0.1
CCn1cc(C(=O)NCC(OC)OC)c(=O)c2cc(S(=O)(=O)N3CCCC3)ccc21	-1.6	-4.1	-3.4	0.8	-0.3	8.9
O=C(O)c1ccc(C=C(c2nc3ccccc3s2)c2nc3ccccc3s2)cc1	-39.5	-0.7	-3.3	81.8*	0.0	-13.7
Cc1cc(C)n(-c2nc(Nc3ccccc3)nc(-n3nc(C)cc3C)n2)n1	-0.9	3.4	-2.8	7.0	-0.2	-2.8
Cc1ccc(S(=O)(=O)N(C)/N=C2/C(=O)N(CC(=O)O)c3ccccc32)cc1	-8.9	-6.0	0.3	-8.9	-1.1	-8.5
O=C(CSc1ccc(F)cc1)NCCc1ccc(Cl)cc1	-9.8	/	14.6	-6.4	0.5	-3.4
Cc1cccc(OCCOC(=O)CN2C(=O)NC3(CCCC3)C2=O)c1	-0.3	-1.9	2.0	-0.3	-10.5	-25.6
O=C(/C=C/c1ccc([N+](=O)[O-])s1)N1CCN(c2ccccc2)CC1	-22.6	-14.2	3.0	16.0	1.7	58.5*
O=CN1CCCN(Cc2nc(-c3cccc(Cl)c3)no2)CC1	13.1	3.2	-3.5	-4.9	0.1	-7.0
CCN(CC)S(=O)(=O)c1ccc(N/N=C(\C)c2ccncc2)nc1	9.7	-6.3	21.8	40.4	-0.7	3.1
CC(NC(=S)NC1CCCCC1)c1ccc(C(C)(C)C)cc1 (stereo not drawn)	-23.2	99.2*	-21.3	45.0	-0.6	41.9
CCOC(=O)C1=C(N)Oc2ccc3ccccc3c2C1c1cccnc1 (stereo not drawn)	-23.7	5.7	-53.9	16.7	-2.2	56.9*
COc1cccc(C2CC(c3cccs3)=NN2C(=O)CSc2nc3c(cnn3-c3ccc(F)cc3)c(=O)[nH]2)c1OC (stereo not drawn)	22.2	6.3	36.9	118.2*	-0.3	-5.9
O=C(Cn1cnc([N+](=O)[O-])n1)N/N=C/c1ccc2ccccc2c1	-13.9	-2.4	-2.6	-3.2	-0.3	61.5*
Cc1cc(C)n(CC(=O)N/N=C/c2cc(Br)cc([N+](=O)[O-])c2O)n1	-47.4	-2.4	?	34.1	0.1	64.8*
Cn1cc(Cl)cc(C(=O)Nc2ccccc2)c1=O	-17.7	0.6	-5.6	5.9	1.5	-10.6
O=C(/C=C/c1ccccc1)OCc1cnc(Cl)s1	-4.4	-0.9	2.9	-5.3	0.4	-5.3
SMILES	PolyA inhibitor	Beta cell apopt	Calb FLC	CSC inhib	HIF act	T cruzi repl
O=C(CSc1ccccc1F)NC(=O)c1ccccc1Br	/	-0.5	/	-11.7	/	/
COc1ccc2oc(=N)c(C(=O)Nc3cccc(C)c3C)cc2c1	-1.2	-3.2	-4.2	-4.4	-0.1	0.4
Cc1c(CCOC(=O)c2ccc(Cl)cc2Cl)sc[n+]1CC(=O)c1ccccc1	/	-4.7	/	-10.0	/	/
COc1cc(/C=C/C(=O)c2ccc(NS(=O)(=O)c3ccc(C)cc3)cc2)ccc1OC(F)F	8.6	/	6.3	-7.2	-0.8	42.0
COc1cccc(C(=O)Oc2c(CN3CCOCC3)cc(Cl)c3cccnc23)c1	-41.4	89.9*	104.1*	-7.6	0.0	34.1
COc1cccc(/C=N/Nc2nc3ccccc3[nH]2)c1OC	-2.8	/	-8.4	1.4	4.6	-6.0
COc1cc(-c2nnc(NC(=O)c3ccc(S(=O)(=O)N4CCOCC4)cc3)o2)cc(OC)c1OC	-11.2	85.8*	90.4*	18.1	-0.3	-23.4
O=C(O)C1(c2ccccc2)CCN(S(=O)(=O)c2ccc(Br)cc2)CC1	-0.9	-6.6	2.6	-0.9	0.9	-6.0
Cc1c(CCOC(=O)c2cc([N+](=O)[O-])cc([N+](=O)[O-])c2)sc[n+]1CC(=O)c1ccc(Br)cc1	-14.5	0.8	-0.7	38.0	-0.5	57.5*
O=C(NCc1ccco1)c1cc(-c2ccccc2)on1	0.6	12.5	-3.3	12.3	12.0*	20.4
O=C(NCc1cccnc1)c1ccc(-c2ccccc2[N+](=O)[O-])o1	1.9	5.0	-11.1	-9.3	0.3	1.9
Cn1nnnc1Sc1ncnc2scc(-c3cccc(Br)c3)c12	/	-13.3	/	88.7*	/	/
O=C(CN1CCN(Cc2ccccc2)CC1)Nc1ccc(N2CCOCC2)cc1	21.0	/	48.9	-12.6	-0.4	-16.9
CCN(CCCNC(=O)CCc1nc(-c2ccc(OC)cc2)no1)c1cccc(C)c1	-13.0	-11.0	-17.5	-0.1	143.3*	26.6
CCOC(=O)Cc1cc(=O)c2cc(C)ccc2[nH]1	-11.4	-5.1	1.5	-6.9	0.9	-10.0
Cc1ccc(Cl)cc1NC(=S)N(Cc1ccccc1)Cc1cccnc1	2.0	-4.5	-2.8	-6.9	-0.4	76.3*
CC(=O)C(Sc1ncnc2sc3c(c12)CCCC3)C(C)=O	-40.2	-6.8	21.9	3.4	0.3	8.5
CCOC(=O)c1c(C)n(CC(O)CN(C)C)c2cc(Br)c(OC)cc12 (stereo not drawn)	-3.0	1.9	-10.9	-13.9	-0.4	79.2*
CCCCC(CCC(=O)O)(C(=O)OCC)c1csc(Nc2ccccc2)n1 (stereo not drawn)	9.6	-4.2	18.9	14.5	0.2	3.1
Cc1noc(C)c1COc1cccc(C(=O)N2CCc3ccccc32)c1	12.5	-1.5	58.9	-5.9	-0.4	-5.6
CCCCCCCCCCC[C@@H](C[C@@H]1OC(=O)[C@H]1CCCCCC)OC(=O)[C@H](CC(C)C)NC=O	-7.4	3.8	/	102.4*	0.2	5.1
COc1ccccc1NC(=O)Cn1cc(C(=O)c2ccco2)c2ccccc21	-10.3	86.7*	-2.3	-10.6	0.6	-14.0
O=C(c1ccccc1)c1c[nH]c2ccccc12	-7.3	2.1	5.1	-2.9	0.9	-5.0
CC(C)(C)c1cc(-c2nc(N)nc(N)n2)c(O)c(C(C)(C)C)c1	/	3.8	/	126.5*	/	/
O=C(NCC1CCCO1)c1cc(-c2ccccc2)on1 (stereo not drawn)	4.3	32.1	31.5	17.9	15.4*	-4.7

From PubChem BioAssay
